Source: ChEMBL document CHEMBL1140316, “Synthesis and immunosuppressive activity of new artemisinin derivatives. 1. [12(beta or alpha)-Dihydroartemisininoxy]phen(ox)yl aliphatic acids and esters” (J Med Chem, 2005)

Legend:
[1] = In vitro concentration of compound required to inhibit LPS-induced B cell proliferation to 50% in BALB/c mice; assay type: functional, cell-based; conditions: Mus musculus
In short: (§1)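 Fresh spleen cells from male BALB/c mice (7–9 weeks); 5 × 10^5 cells per well in RPMI 1640 with 10% FBS, penicillin/streptomycin, 37 °C, 5% CO2, 48 h, with test compounds at varied concentrations. Stimulated with 5 µg/mL ConA (T cells) or 10 µg/mL LPS (B cells). Proliferation read as [3H]thymidine uptake over an 8 h pulse (20 kBq/well), scintillation counting. IC50 is the concentration that inhibits proliferation to 50% of control.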

T-cell = assay: In vitro concentration of compound required to inhibit ConA-induced T cell proliferation to 50% in BALB/c mice; assay type: functional, cell-based; conditions: Mus musculus; in short: as §1
Mus musculus [2] = species: Mus musculus; assay: In vitro concentration of compound required to reduced spleen cell viability to 50% in BALB/c mice; assay type: functional
In short: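 Male BALB/c mouse spleen cells (7–9 weeks), erythrocytes lysed with ammonium chloride, 5 × 10^5 cells per well in RPMI 1640/10% FBS with antibiotics. Exposed to a range of compound concentrations for 48 h at 37 °C, 5% CO2. MTT (5 mg/mL stock) added for the final 5 h, then SDS/DMF lysis buffer (pH 7.2) for 6–7 h. Absorbance read at 570 nm; CC50 is the concentration reducing viability to 50%.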

Mus musculus [3] = species: Mus musculus; assay: Ratio of concentration that reduced cell viability to inhibitory concentration for LPS-induced B cell proliferation; assay type: functional
Mus musculus [4] = species: Mus musculus; assay: Ratio of concentration that reduced cell viability to inhibitory concentration for ConA-induced T cell proliferation; assay type: functional

SMILES | IC50 [1] | IC50 (T-cell) | CC50 (Mus musculus [2]) | Selectivity index (Mus musculus [3]) | Selectivity index (Mus musculus [4])
C[C@H]1[C@@H](Oc2ccc(CC(=O)O)cc2)O[C@@H]2O[C@]3(C)CCC4[C@H](C)CC[C@@H]1[C@]42OO3 (some centres not stated) | 10.2 µM | 11.8 µM | > 100 µM | >10 | >9
C[C@H]1[C@@H](Oc2cccc(OC(=O)CCC(=O)O)c2)O[C@@H]2O[C@]3(C)CCC4[C@H](C)CC[C@@H]1[C@]42OO3 (some centres not stated) | 0.265 µM | 0.327 µM | 52.7 µM | 199 | 161
CCOC(=O)CNC(=O)c1ccc(O[C@H]2O[C@@H]3O[C@]4(C)CC[C@H]5[C@H](C)CC[C@@H]([C@H]2C)[C@@]35OO4)cc1 | 0.0537 µM | 2.53 µM | 130 µM | 2421 | 51
CC(Oc1cccc(OC2O[C@@H]3O[C@]4(C)CC[C@H]5[C@H](C)CC[C@@H]([C@H]2C)[C@@]35OO4)c1)C(=O)O (some centres not stated) | 0.74 µM | 8.6 µM | 35.1 µM | 47 | 4
CCOC(=O)C(C)Oc1ccc(OC2O[C@@H]3OC4(C)CCC5[C@H](C)CC[C@@H]([C@H]2C)[C@]53OO4)cc1 (single isomer, unassigned) | 0.85 µM | 0.26 µM | > 100 µM | >118 | >385
CC(C(=O)O)c1ccc(O[C@H]2O[C@@H]3OC4(C)CCC5[C@H](C)CC[C@@H]([C@H]2C)[C@]53OO4)cc1 (single isomer, unassigned) | 8.6 µM | 3.6 µM | 59.6 µM | 7 | 17
CC(Oc1cccc(O[C@@H]2OC3OC4(C)CCC5[C@H](C)CC[C@@H]([C@H]2C)[C@@]35OO4)c1)C(=O)O (single isomer, unassigned) | 1.05 µM | 7.64 µM | 5.54 µM | 5 | 1
C[C@H]1[C@@H](Oc2ccc(OCC(=O)O)cc2)OC2OC3(C)CCC4[C@H](C)CC[C@@H]1[C@@]24OO3 (single isomer, unassigned) | 5.98 µM | 5.34 µM | 354 µM | 59 | 66
COC(=O)Cc1ccc(O[C@H]2O[C@@H]3OC4(C)CCC5[C@H](C)CC[C@@H]([C@H]2C)[C@]53OO4)cc1 (single isomer, unassigned) | 0.179 µM | 0.713 µM | 8 µM | 45 | 11
COc1ccccc1OC(=O)C(C)Oc1cccc(O[C@H]2O[C@@H]3OC4(C)CC[C@H]5[C@H](C)CC[C@@H]([C@H]2C)[C@@]35OO4)c1 (single isomer, unassigned) | 0.57 µM | 4.12 µM | 2.99 µM | 5 | 1
CCOC(=O)C(C)Oc1cccc(OC2OC3OC4(C)CC[C@H]5[C@H](C)CC[C@@H]([C@H]2C)[C@@]35OO4)c1 (single isomer, unassigned) | 0.35 µM | 1.73 µM | 1.36 µM | 4 | 1
CC(Oc1ccc(OC2O[C@@H]3OC4(C)CC[C@H]5[C@H](C)CC[C@@H]([C@H]2C)[C@@]35OO4)cc1)C(=O)O (single isomer, unassigned) | 0.86 µM | 7.27 µM | > 100 µM | >116 | >14
C[C@H]1[C@@H](Oc2ccc(OCC(=O)OCCN(C)C)cc2)O[C@@H]2OC3(C)CC[C@H]4[C@H](C)CC[C@@H]1[C@@]24OO3 (single isomer, unassigned) | 0.0496 µM | 1.96 µM | 2.08 µM | 42 | 1
COC(=O)CCc1ccc(O[C@H]2O[C@@H]3OC4(C)CC[C@H]5[C@H](C)CC[C@@H]([C@H]2C)[C@@]35OO4)cc1 (single isomer, unassigned) | 0.0178 µM | 0.138 µM | 41.7 µM | 2343 | 302
COc1ccccc1OC(=O)C(C)Oc1ccc(O[C@H]2O[C@@H]3OC4(C)CC[C@H]5[C@H](C)CC[C@@H]([C@H]2C)[C@@]35OO4)cc1 (single isomer, unassigned) | 0.27 µM | 2.33 µM | 39.1 µM | 145 | 17
COC(=O)C(C)c1ccc(O[C@H]2O[C@@H]3OC4(C)CC[C@H]5[C@H](C)CC[C@@H]([C@H]2C)[C@@]35OO4)cc1 (single isomer, unassigned) | 0.78 µM | 0.0137 µM | 6.53 µM | 8 | 477
COC(=O)COc1ccc(O[C@H]2OC3OC4(C)CC[C@H]5[C@H](C)CC[C@@H]([C@H]2C)[C@@]35OO4)cc1 (single isomer, unassigned) | 0.00727 µM | 0.244 µM | 207 µM | 28473 | 848
C[C@H]1[C@@H](Oc2ccc(CCC(=O)O)cc2)O[C@@H]2OC3(C)CC[C@H]4[C@H](C)CC[C@@H]1[C@@]24OO3 (single isomer, unassigned) | 0.107 µM | 4 µM | 10.4 µM | 97 | 3
CCOC(=O)C(C)Oc1cccc(O[C@H]2O[C@@H]3OC4(C)CC[C@H]5[C@H](C)CC[C@@H]([C@H]2C)[C@@]35OO4)c1 (single isomer, unassigned) | 0.56 µM | 3.59 µM | 2.99 µM | 5 | 1
CO[C@H]1O[C@@H]2O[C@@]3(C)CC[C@H]4[C@H](C)CC[C@@H]([C@H]1C)[C@@]24OO3 [ARTEMETHER] | 1.78 µM | 3.82 µM | 86 µM | 48 | 23
C[C@@H]1CC[C@H]2[C@@H](C)C(=O)O[C@@H]3O[C@@]4(C)CC[C@@H]1[C@]32OO4 [ARTEMISININ] | 8.96 µM | 4.43 µM | 28.3 µM | 3 | 6
C[C@H]1[C@H](OC(=O)CCC(=O)O)O[C@@H]2O[C@@]3(C)CC[C@H]4[C@H](C)CC[C@@H]1[C@@]24OO3 [ARTESUNATE] | 0.989 µM | 4.58 µM | 32.9 µM | 33 | 7
C/C=C/C[C@@H](C)[C@@H](O)[C@H]1C(=O)N[C@@H](CC)C(=O)N(C)CC(=O)N(C)[C@@H](CC(C)C)C(=O)N[C@@H](C(C)C)C(=O)N(C)[C@@H](CC(C)C)C(=O)N[C@@H](C)C(=O)N[C@H](C)C(=O)N(C)[C@@H](CC(C)C)C(=O)N(C)[C@@H](CC(C)C)C(=O)N(C)[C@@H](C(C)C)C(=O)N1C [CYCLOSPORINE] | – | – | – | 7 | 963
